Screening data as filed in PubChem BioAssay.
A selection follows.
Apaf-1 act = activates human Apaf-1 apoptosome; O14727; Apaf-1 apoptosome caspase-3 activation, DEVD-Rh110 fluorescence; hits give low values; activity change, negative = activation, % at 20 µM; 330,000 compounds, 0.31% hits;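 active means activity change at or below -40% at 20 µM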
Target sequence (O14727 whole entry, looked up): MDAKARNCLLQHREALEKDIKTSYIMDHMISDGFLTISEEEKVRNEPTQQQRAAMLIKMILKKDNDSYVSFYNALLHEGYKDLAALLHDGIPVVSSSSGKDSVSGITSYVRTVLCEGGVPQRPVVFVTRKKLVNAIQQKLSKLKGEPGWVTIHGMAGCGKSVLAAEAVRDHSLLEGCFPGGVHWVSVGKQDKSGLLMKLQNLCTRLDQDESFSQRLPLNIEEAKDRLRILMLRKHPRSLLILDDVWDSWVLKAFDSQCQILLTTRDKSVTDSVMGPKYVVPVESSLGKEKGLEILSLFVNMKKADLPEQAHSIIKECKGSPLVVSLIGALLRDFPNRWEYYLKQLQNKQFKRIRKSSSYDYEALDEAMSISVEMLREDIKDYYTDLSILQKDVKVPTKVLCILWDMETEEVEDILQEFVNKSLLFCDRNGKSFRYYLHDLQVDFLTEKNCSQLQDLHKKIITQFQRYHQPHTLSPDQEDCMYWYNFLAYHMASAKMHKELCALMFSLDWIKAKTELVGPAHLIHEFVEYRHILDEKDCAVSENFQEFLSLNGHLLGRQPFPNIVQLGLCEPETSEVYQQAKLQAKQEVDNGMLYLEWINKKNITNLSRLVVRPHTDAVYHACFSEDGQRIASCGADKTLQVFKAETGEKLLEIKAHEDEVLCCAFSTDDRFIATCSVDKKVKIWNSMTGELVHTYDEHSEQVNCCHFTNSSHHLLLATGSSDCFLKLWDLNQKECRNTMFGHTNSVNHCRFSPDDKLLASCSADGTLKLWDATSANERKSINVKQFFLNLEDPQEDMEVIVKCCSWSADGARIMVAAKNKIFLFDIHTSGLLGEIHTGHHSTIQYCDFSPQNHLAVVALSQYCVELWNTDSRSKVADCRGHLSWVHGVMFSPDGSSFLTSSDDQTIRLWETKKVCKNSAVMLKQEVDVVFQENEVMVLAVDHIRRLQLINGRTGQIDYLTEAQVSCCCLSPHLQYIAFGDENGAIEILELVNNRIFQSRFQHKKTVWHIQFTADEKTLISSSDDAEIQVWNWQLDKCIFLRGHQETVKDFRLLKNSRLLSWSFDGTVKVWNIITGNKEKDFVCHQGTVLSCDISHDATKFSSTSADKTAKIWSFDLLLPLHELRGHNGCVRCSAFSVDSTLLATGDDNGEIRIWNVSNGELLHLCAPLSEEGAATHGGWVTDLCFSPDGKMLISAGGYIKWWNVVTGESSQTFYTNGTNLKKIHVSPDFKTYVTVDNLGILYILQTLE
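Material: reconstituted apoptosome of Apaf-1, cytochrome c, caspase-9, procaspase-3; times: 30 min preincubation, 50 min reaction, room temperature; measured by: fluorescence, 540 nm emission, 480 nm excitation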
Rh110 act interf = interferes with Rh110 fluorescence, flagging false Apaf-1 activators; shares compounds with Apaf-1 act; Rh110 fluorescence interference, quenched caspase reaction, Ex480/Em540; fluorescence interference (activity change), % at 20 µM, hits read low; 980 tested, under 10 active; AID 504616;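 active means mean activity change at or below -40% when tested at 20 µM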
Apaf-1 act conf2 = confirmation of human Apaf-1 activators. shares compounds with Apaf-1 act. reconstituted apoptosome caspase-3 activity, DEVD-Rh110 fluorescence; hits give low values. activity change, negative = activation, % at 20 µM. 980 compounds, 5% hits. AID 504617;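 active means mean activity change at or below -40%, meaning activation of 40% or more, at 20 µM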
Fluor interf act = counter-screen for Apaf-1 activators: fluorescence interference, dose response; shares compounds with Apaf-1 act; fluorescence interference counterscreen, Apaf-1 activator assay; EC50, µM; 55 tested, under 10 active; AID 588592; call rule not given here
The depositor's hits bear a star; x = no result shown.

SMILES	Apaf-1 act	Rh110 act interf	Apaf-1 act conf2	others
C[C@H](O)CC(=O)O	-8	x	x
O=C(NCCc1ccccc1)C1CCCN1C(=O)Nc1ccc(F)cc1 (stereo not drawn)	-43*	6	12
Cc1ccc2[nH]c3c(c2c1)CN(C(=O)CN1CCN(c2cccc(C)c2C)CC1)CC3	43	x	x
NS(=O)(=O)Cc1noc2ccccc12	-79*	-4	7
O=C(Nc1ccccc1)N1CCC(C(=O)N2CCN(S(=O)(=O)c3cccc(F)c3)CC2)CC1	-51*	9	9
N#Cc1c(N(CCO)CCO)nc(N)c2c(N)nc3c(c12)CC(=O)N3Cc1cccs1	73	x	x
Cc1ccc2c(c1)c(=O)c1c3n2CCN(C(=O)CCl)C3CC1 (stereo not drawn)	64	x	x
O=C(Cn1ncn2c(cc3ccccc32)c1=O)NCCc1cccs1	-392*	6	7
CN1CCN(CCOc2cccc(Cl)c2)CC1	-50*	15	13
C[n+]1cccc2c(Br)ccc([O-])c21	98	x	x
O=c1cccccc1NCc1ccccc1	45	x	x
CC(=O)OCCCNc1cc(Sc2nc3ccccc3s2)c2nonc2c1[N+](=O)[O-]	96	x	x
O=C1Nc2ccccc2N(O)N1c1cc(-c2cccc(Cl)c2)no1	-88*	-9	14
Nc1ccc2nn(-c3ccccc3)nc2c1	93	x	x
COc1ccc([N+](=O)[O-])cc1NC(=O)CCS(=O)(=O)c1ccc(Br)cc1	-111*	-5	-101*	Fluor interf act=>100
Cc1c(C(=O)OCC(=O)Nc2c(C)n(C)n(-c3ccccc3)c2=O)cccc1[N+](=O)[O-]	-93*	5	12
O=S(=O)(NCC(Nc1ccccc1)c1ccccc1)c1ccc(Cl)cc1 (stereo not drawn)	-245*	8	18
CCCCCn1c(NC(=O)c2ccco2)c(S(=O)(=O)c2ccc(C)cc2)c2nc3ccccc3nc21	63	x	x
COc1cc(C(=O)N2CCN(c3cccc(C)c3C)CC2)ccc1OCC(=O)N1CCOCC1	51	x	x
O=C(c1ccc([N+](=O)[O-])o1)N(Cc1nnc(-c2ccccc2Cl)o1)C1CC1	51	x	x
Cc1ccc(N2CCN(S(=O)(=O)c3cccs3)CC2C)cc1 (stereo not drawn)	62	x	x
COc1ccccc1C1/C(=C(\O)c2ccc3c(c2)OCCO3)C(=O)C(=O)N1CCCn1ccnc1 (stereo not drawn)	45	x	x
Cc1nc2ccc3nc(NC(=O)c4ccc(S(=O)(=O)N5CCOCC5)cc4)sc3c2s1	-80*	-7	-21
CCOC(=O)C1=C(c2ccccc2)NC(N)=NC1c1ccc(OCc2ccc(Cl)cc2)c(OC)c1 (stereo not drawn)	58	x	x
CCC(=O)N(C1=C(NC)C(=O)c2ccccc2C1=O)C(C)C	69	x	x
SMILES	Apaf-1 act	Rh110 act interf	Apaf-1 act conf2	others
O=C1c2ccccc2-c2nnc(-c3ccc(O)cc3)cc21	91	x	x
C#CCOCCOCCOCCNc1nc(N2CCN(C(=O)CCCCCCCCCCNC(=O)Cn3cc(CCCCCN)nn3)CC2)nc(N2CCN(C(=O)CCCCCCCCCCNC(=O)[C@@H]([C@H](C)O)n3cc(C)nn3)CC2)n1	49	x	x
O=S(=O)(Nc1ccc(O)c2ccccc12)c1cccs1	52	x	x
O=C(NCc1ccccc1)C1(CC2CC(c3ccccc3)=NO2)CCNCC1 (stereo not drawn)	47	x	x
N#Cc1c(NCCCO)nc(NCc2ccccc2)c2c1CCN(Cc1ccccc1)C2	69	x	x
CC(=O)Nc1c(I)c(NC(C)=O)c(I)c(C(=O)O)c1I	11	x	x
O=C(NCc1ccc2c(c1)OCO2)c1ccc2snnc2c1	-181*	-1	10
CCN(Cc1ccccc1)S(=O)(=O)c1ccc(C(=O)N(CCCN(C)C)c2nc3cc(OC)ccc3s2)cc1	40	x	x
COc1cc(CNc2ccc(O)cc2)cc(Br)c1OCc1ccccc1F	96	x	x
COCCNc1nc(C)cc(-c2cc(C(=O)Nc3ccccc3)on2)n1	-53*	3	12
NC1=NC[C@H](Cc2ccccc2)N1CCCCC1CCCCC1	67	x	x
COc1ccc2[nH]c(=O)c(CNc3ccccc3OC)cc2c1	51	x	x
CNS(=O)(=O)/C=C/c1ccccc1	-407*	-8	11
COc1ccccc1N1CCN(Cc2nc(-c3ccc(F)cc3)oc2C)CC1	-236*	5	13
O=c1[nH]nc(-c2ccc(OCc3ccc(Cl)cc3Cl)cc2)o1	-54*	x	x
CC1Cc2ccccc2N1CC(=O)Nc1ccc(S(=O)(=O)N(C)C)cc1 (stereo not drawn)	-444*	57	17
CC(C)n1cnc2c(NCc3ccccc3)cc(N[C@H](C)CO)cc21	97	x	x
C#CCOCCOCCOCCNc1nc(N2CCN(C(=O)CCCCCCCCCCNC(=O)[C@@H](CCSC)n3cc(CCO)nn3)CC2)nc(N2CCN(C(=O)CCCCCCCCCCNC(=O)[C@H](CCCN=C(N)N)n3cc(C[C@@H](C)CC)nn3)CC2)n1	62	x	x
O=C(N/N=C/c1cc(Cl)cc([N+](=O)[O-])c1O)NC12CC3CC(CC(C3)C1)C2	-56*	-4	-121*	Fluor interf act=>100
CC(=O)c1cccc(-c2ccc3c(=O)[nH]c(Nc4ccccc4)cc3c2)c1	96	x	x	Fluor interf act=>100
O=C(c1ccco1)N1CCN(C(c2ccccc2)c2nnnn2Cc2cccs2)CC1 (stereo not drawn)	-107*	9	16
CC(=O)c1ccc(N2CCN(S(=O)(=O)c3ccc4c5c3CC(=O)N5CC(C)S4)CC2)cc1 (stereo not drawn)	56	x	x
Cc1cc(C)cc(NC2=C(N)C(=O)c3ccccc3C2=O)c1	74	x	x
CCCNc1c(F)c(F)c2c(C)c3ccccc3nc2c1F	51	x	x
CN1Cc2c(N3CCOCC3)nc3sc(C(=O)c4ccc(Br)cc4)c(N)c3c2CC1(C)C	56	x	x
SMILES	Apaf-1 act	Rh110 act interf	Apaf-1 act conf2	others
CCC(CO)Oc1cc(NCc2cccnc2)c2ncn(C(C)C)c2c1 (stereo not drawn)	63	x	x
COc1ccc(N2CC(C(=O)N/N=C/c3cc([N+](=O)[O-])ccc3O)CC2=O)cc1 (stereo not drawn)	-318*	7	15
Cc1cc(C)cc(NC(=S)Nc2cccc3cnccc23)c1	98	x	x
O=[N+]([O-])c1ccc(O)c(C=Nc2cccc3ccccc23)c1	88	x	x
CC(C)C[C@H]1CN=C(Nc2ccccc2)N1CC1CCC(C(C)(C)C)CC1 (stereo partly drawn)	56	x	x
Cc1ccc(NC(=O)CCC(=O)OCc2ccc(Br)cc2)cc1	-46*	-17	9
COc1ccc(S(=O)(=O)Nc2ccc(S(=O)(=O)N3CCOCC3)cc2)cc1	-64*	-6	8
CCC(CO)Oc1cc(NCc2ccc(C)cc2)c2ncn(C(C)C)c2c1 (stereo not drawn)	41	x	x
